These results are taken from ChEMBL document CHEMBL5634116, “Strategies for developing retinoic acid receptor alpha-selective antagonists as novel agents for male contraception” (Eur J Med Chem, 2023).

The source made the active and inactive calls. No cut-off for these calls is given here.

Data set [1] has as its target T1, Retinoic acid receptor alpha (Homo sapiens, UniProt P10276).
T1 sequence (P10276 whole entry): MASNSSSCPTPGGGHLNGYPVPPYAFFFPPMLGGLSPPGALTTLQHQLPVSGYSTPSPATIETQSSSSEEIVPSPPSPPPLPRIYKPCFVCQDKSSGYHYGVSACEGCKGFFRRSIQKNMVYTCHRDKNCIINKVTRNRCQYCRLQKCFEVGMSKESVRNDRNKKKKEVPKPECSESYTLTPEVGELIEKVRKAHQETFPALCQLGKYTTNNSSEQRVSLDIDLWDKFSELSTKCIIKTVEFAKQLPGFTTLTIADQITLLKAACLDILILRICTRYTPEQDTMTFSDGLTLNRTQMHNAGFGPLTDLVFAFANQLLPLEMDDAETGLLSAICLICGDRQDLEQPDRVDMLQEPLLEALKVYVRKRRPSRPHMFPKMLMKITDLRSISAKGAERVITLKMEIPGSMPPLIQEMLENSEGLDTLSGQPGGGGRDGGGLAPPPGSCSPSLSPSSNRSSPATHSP
In words: Antagonist activity at recombinant human RAR-alpha expressed in mammalian cells in presence of 9-cis-RA by luciferase reporter gene based transactivation assay. It is filed as cell-based. The essentials:
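Compounds 8-point dose response in triplicate, DMSO final 0.4%; overnight at 37 °C, 5% CO2; luminescence after 30 min detection reagent. IC50 by four-parameter logistic fit; agonist-free wells set background.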

Data set [2] can be described thus: Metabolic stability in CD-1 mouse intestinal microsomes assessed as compound remaining at 2 x 10^-6 M in presence of NADPH measured for 60 mins. It is filed as ADME, Intestine, Microsome. The settings on record: dose 2 10^-6M, read-out: Stability. Put shortly:
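Male CD-1 mouse intestinal microsomes with NADPH, compound at 2.0 ×10−6 M, 60 min; percent parent remaining.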

Data set [3] relates to Mus musculus. In words: Effect on spermatogenesis in CD-1 mouse assessed as spermatids in abnormal stage IX tubules at 5 mg/kg/day, po for 7 days measured after 4 weeks post-cessation of drug treatment by hematoxylin counter-staining based analysis. It is filed as functional, organism-based. The settings on record: time 5.0 weeks.
Data set [4] has as its system Mus musculus. The data set can be described thus: Effect on spermatogenesis in CD-1 mouse assessed as sperm count at 10 mg/kg/day, po for 2 weeks measured after 4 weeks post-cessation of drug treatment by hemocytometry (reference value: 50.30 +/- 5.90 x 10^6No_unit). It is filed as functional. To be noted: time 6 weeks.
Data set [5] deals with T2, Retinoic acid receptor gamma (Homo sapiens, UniProt P13631).
T2 sequence (P13631 whole entry): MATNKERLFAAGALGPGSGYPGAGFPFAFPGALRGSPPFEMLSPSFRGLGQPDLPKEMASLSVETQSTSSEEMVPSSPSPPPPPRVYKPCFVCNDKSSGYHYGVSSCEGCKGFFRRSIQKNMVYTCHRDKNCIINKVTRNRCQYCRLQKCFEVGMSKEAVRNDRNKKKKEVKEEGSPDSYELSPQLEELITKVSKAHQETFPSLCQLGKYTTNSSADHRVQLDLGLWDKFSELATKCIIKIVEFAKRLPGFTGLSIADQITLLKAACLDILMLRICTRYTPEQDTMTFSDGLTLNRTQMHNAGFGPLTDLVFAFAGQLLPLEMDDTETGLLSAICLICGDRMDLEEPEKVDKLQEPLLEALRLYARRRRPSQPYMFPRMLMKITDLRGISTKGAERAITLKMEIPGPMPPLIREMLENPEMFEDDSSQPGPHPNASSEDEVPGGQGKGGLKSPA
In words: Agonist activity at recombinant human RAR-gamma expressed in mammalian cells by luciferase reporter gene based transactivation assay. It is filed as cell-based. Put shortly: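 Human RAR-subtype luciferase reporter cells (RARE-driven). Compounds in DMSO (final 0.4%) tested as 8-point dose response in triplicate. Incubated overnight at 37 °C in 5% CO2, then detection reagent 30 min at r.t. and luminescence measured. EC50 by four-parameter logistic fit, mean ± SEM from geometric mean of log EC50 across independent experiments.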

The test system of data set [6] is Mus musculus. In words: Effect on fertility in CD-1 mouse assessed as size of embryonic litters formed post-cessation of drug treatment at 5 mg/kg/day, po for 7 days followed by drug cessation and initiation of mating for 2 weeks. It is filed as functional. To be noted: time 3 weeks.
In data set [7] the test system is Mus musculus. In words: Effect on spermatogenesis in CD-1 mouse assessed as testicular weight at 5 mg/kg/day, po for 7 days measured on day 1 post-cessation of drug treatment (reference value: 0.12 +/- 0.01 g). It is filed as functional. The settings on record: time 8 day.
The subject of data set [8] is Mus musculus. In words: Effect on spermatogenesis in CD-1 mouse assessed as sperm count at 10 mg/kg/day, po for 2 weeks measured on day 1 post-cessation of drug treatment by hemocytometry (reference value: 41.80 +/- 7.92 x 10^6No_unit). It is filed as functional. The settings on record: time 15 day.
Data set [9] deals with Mus musculus. In words: Effect on spermatogenesis in CD-1 mouse assessed as reduction in sperm count administered as Avicel formulation at 10 mg/kg/day, po for 28 days consecutively measured on day 1 post-cessation of drug treatment by hemocytometry relative to control. It is filed as functional. More on the design: scale not given: the % may be the effect or the level left. To be noted: time 29 day.

Turning to `Cc1ccc(C2=CC(C)(C)Oc3ccc(C(=O)Nc4ccc(C(=O)O)cc4)cc32)cc1`, the half-inhibitory concentration (IC50) in data set [1] amounted to 4.6 nM. For the same compound, the remaining at 1 h, 2 µM in data set [2] worked out at 100%. In addition, the result in [3] was inactive. For the same compound, the Activity was 44.75 10^6No_unit in data set [4]; 12.15 in [6]; 0.11 g in data set [7]; 37.2 10^6No_unit in data set [8]; about 56% in data set [9]. For the same compound, in [5], the EC50 worked out at 520 nM.
